SMILES strings stand for the structures.

A short description of this data set: Toxicity liver stage against HepG2, at 10uM. It counts as cell-based. More on the design: test concentration 10 uM, cell line HepG2-A16-CD81EGFP. The settings on record: human, HepG2-A16-CD81EGFP cells; read-out: INHIBITION
Put shortly: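 Uninfected HepG2-A16-CD81EGFP cells, 3 × 10^3 per well, 1536-well, plated on prespotted compound at 10 μM final, parasite-free screening media added to match infected plates; puromycin 10 μM positive, DMSO 0.5% negative; run in parallel with 48 h PbLuc assay at 37 °C, 5% CO2; viability by CellTiter-Glo luminescence, normalized to controls.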
Consider `O=C(Nc1nccs1)c1csc(NC2CCCC2)n1`, for which the cytotoxicity at 10 µM was 42%.

Consider `CC1=Nc2c(c(=O)[nH]n2C(C)C)C(c2ccc3ncccc3c2)S1` (stereo unspecified), for which the cytotoxicity at 10 µM was 4.66%.

Regarding `O=C(C1=COCCO1)N1CC(Oc2nc3c(C(F)(F)F)cccc3s2)C1`, the cytotoxicity at 10 µM worked out at 36%.

Consider `CCOc1ccc(S(=O)(=O)Nc2cnc(OC)nc2OC)cc1`, for which the cytotoxicity at 10 µM came out at 44.7%.

In the case of `CNC(=O)CS(=O)(=O)C1CCN(S(=O)(=O)c2cccc(Cl)c2C)CC1`, the cytotoxicity at 10 µM stood at 4.73%.

On to `O=C(Nc1cccc(Cl)c1)c1nn(C2CCS(=O)(=O)C2)c2c1CCCC2` (stereo unspecified), for which the cytotoxicity at 10 µM is -12.9%.

`CCOC(=O)Cn1cnc2nc3n(c2c1=O)CCC3`: the cytotoxicity at 10 µM is -2.06%.

Regarding `Cc1cccc(NC(C)C(=O)Nc2nccs2)c1` (stereo unspecified), the cytotoxicity at 10 µM is -0.524%.

Regarding `Oc1cc(C2CCCN(Cc3cccs3)C2)nc(-c2ccccn2)n1` (stereo unspecified), the cytotoxicity at 10 µM worked out at 29.5%.

Take `Cc1nn(C)cc1C1=NS(=O)(=O)N(C)C(C(=O)Nc2ccc(Br)cc2)=C1`: the cytotoxicity at 10 µM is 3.46%.

Take `CC(C)(C)n1nnnc1CN(Cc1ccccc1)Cc1ccc(Cl)cc1`: the cytotoxicity at 10 µM was determined as 28.8%.

Take `NS(=O)(=O)c1ccc(NCc2ccccc2F)cc1C(F)(F)F`: the cytotoxicity at 10 µM was -10.2%.

With `CCc1ccc(S(=O)(=O)N2CCCC(c3ncc[nH]3)C2)s1` (stereo unspecified), the cytotoxicity at 10 µM turned out to be 12.8%.

`FC(F)Oc1ccc(CNCc2cc(Br)c3c(c2)OCO3)cc1`: the cytotoxicity at 10 µM was found to be 35.1%.

Regarding `COc1ccc(C2CCCN2c2ccnc(C)c2Cl)c(OC)c1` (stereo unspecified), the cytotoxicity at 10 µM was 28.4%.

With `Cn1nccc1C1CCN(Cc2cnn(-c3ccccc3)n2)CC1`, the cytotoxicity at 10 µM is 27.2%.

As for `O=C(CN1CCCC(c2ncc[nH]2)C1)NCC(F)(F)F` (stereo unspecified), the cytotoxicity at 10 µM came out at 9.37%.

As for `CC1CCN(CCNC(=O)c2sccc2C2CC2)CC1`, the cytotoxicity at 10 µM was -144%.

In the case of `COCCN(Cc1ccccc1)C(=O)c1cnn(C)c1C`, the cytotoxicity at 10 µM was -144%.

Turning to `CCc1nc(CN(C)C(=O)c2ccc(OCCCOC)nc2)cs1`, the cytotoxicity at 10 µM is -19.5%.

`CCCOc1ccccc1C(N)CC(C)C` (stereo unspecified): the cytotoxicity at 10 µM is -0.595%.

With `O=C(O)c1cc(S(=O)(=O)Nc2cccc3c2OCCO3)c(Cl)cc1F`, the cytotoxicity at 10 µM is -7.08%.

Regarding `CC(CCc1ccccc1F)C(=O)NS(=O)(=O)N(C)C(C)C` (stereo unspecified), the cytotoxicity at 10 µM came to 10.6%.

Regarding `CN(CCc1ccccn1)Cc1nccn1Cc1ccccc1`, the cytotoxicity at 10 µM worked out at 10.1%.

Take `CN(Cc1ccccc1OC(F)(F)F)C(=O)C1CC1`: the cytotoxicity at 10 µM was determined as 10.8%.

Turning to `CC(=O)c1cccc(OCCCC(=O)N(C)Cc2cnn(C)c2)c1`, the cytotoxicity at 10 µM is -3.05%.

On to `CC(C)c1cc(C(=O)N2CCN(Cc3ccc(C#N)cc3)CC2)n[nH]1`, for which the cytotoxicity at 10 µM is 26.3%.

With `COCCN(Cc1ccc(F)cc1Cl)C(=O)c1cnn(C)c1C`, the cytotoxicity at 10 µM turned out to be 12.8%.

For the compound `Cc1cnn(CC2CCCN2Cc2coc(-c3cccc(F)c3)n2)c1` (stereo unspecified), the cytotoxicity at 10 µM came out at 1.2%.

Regarding `CC(C)c1noc(CN(Cc2ccc(F)cc2)C2CC2)n1`, the cytotoxicity at 10 µM came out at 6.83%.

Consider `CC(=O)Nc1cccc(OCCNC(=O)N(C)Cc2ccccc2)c1`, for which the cytotoxicity at 10 µM was -13.2%.

Consider `O=C(CN1CCCC1Cn1cncn1)Nc1ccc(Cl)cn1` (stereo unspecified), for which the cytotoxicity at 10 µM is -5.89%.

In the case of `COC(C)(C)CNC(=O)N1CCCC1c1c(C)n[nH]c1C` (stereo unspecified), the cytotoxicity at 10 µM stood at 1.76%.

For the compound `NC(CC1CCCC1)c1ccc(Oc2ccccc2)cc1` (stereo unspecified), the cytotoxicity at 10 µM is 3.72%.

Turning to `Cc1cnn(CC(=O)NCC2(O)CCCc3ccccc32)c1` (stereo unspecified), the cytotoxicity at 10 µM was -38%.

Regarding `CS(=O)(=O)Cc1noc(CN2CCc3c(Cl)cccc3C2)n1`, the cytotoxicity at 10 µM is -4.07%.

For `CCCC(=O)N1CCCN(C(=O)c2oc(C)nc2C)CC1`, the cytotoxicity at 10 µM is -3.92%.

Consider `Fc1ccc(C(NCc2nnc(-c3ccco3)o2)C2CCC2)cc1` (stereo unspecified), for which the cytotoxicity at 10 µM is -36.3%.

On to `CN(Cc1ccc(Cl)s1)C(=O)CN(C)C1CCc2ccccc21` (stereo unspecified), for which the cytotoxicity at 10 µM worked out at 18.1%.

Turning to `O=C(CN1CCc2sccc2C1)Nc1ccnc2ccnn12`, the cytotoxicity at 10 µM was 46.8%.

In the case of `CCc1nnsc1C(=O)NC1CCN(CCOc2ccc(Br)cc2)CC1`, the cytotoxicity at 10 µM was -9.56%.

Take `COc1ccc(NC(C)=O)c(N2CCN(C(C)=O)CC2)n1`: the cytotoxicity at 10 µM is -8.83%.

For `Cc1ncnc2c1CCN(C(=O)N(C)C)CC2`, the cytotoxicity at 10 µM was -79.1%.

`CC(C)n1c2ccccc2c2c1cc(C(=O)N(C)C)n2C`: the cytotoxicity at 10 µM is -85.4%.

As for `O=C(CCO)N1CC[C@@H]2CN(C(=O)c3ccco3)CCO[C@@H]2C1`, the cytotoxicity at 10 µM is -72.6%.

Turning to `COCCC(=O)N1CCC2(CN(Cc3cccc(Cl)c3)C2)C1`, the cytotoxicity at 10 µM is -79.6%.

Take `c1cc(-c2cn3nccc3nc2C2CCCCC2)nc(N2CCCC2)n1`: the cytotoxicity at 10 µM amounted to 10.7%.

In the case of `COc1ccc2cc(C3CN(C(=O)CCNC(C)=O)CCO3)ccc2c1` (stereo unspecified), the cytotoxicity at 10 µM worked out at 9.85%.

Turning to `CCCC1(CO)CCCN(Cc2nccs2)C1` (stereo unspecified), the cytotoxicity at 10 µM is 1.41%.

Regarding `Cc1ccc(C2(O)CCN(C(=O)CCn3ccc(=O)[nH]c3=O)CC2)nc1`, the cytotoxicity at 10 µM was 1.99%.

With `Cc1nc(CCN)cc(N2CCC(O)(c3ccc(Cl)cc3)CC2)n1`, the cytotoxicity at 10 µM was -2.24%.

Consider `CCOC(=O)C1(Cc2ccc(Cl)cc2)CCN(Cc2ncc[nH]2)CC1`, for which the cytotoxicity at 10 µM was -2.36%.

On to `c1ccc2sc(N3CCN(c4ncnc5c4CCC5)CC3)nc2c1`, for which the cytotoxicity at 10 µM came to 56.7%.

As for `CCn1cc(-c2cc(-c3ccn(C)c3)nc(N)c2C#N)cc1C#N`, the cytotoxicity at 10 µM was found to be 2.11%.

For `O=C1NCCCC12CCN(c1nc3c(c(C(F)(F)F)n1)CCCC3)C2` (stereo unspecified), the cytotoxicity at 10 µM was -7.11%.

As for `O=C1N(Cc2ccc(F)c(F)c2)CCCC12CCN(C1CCSCC1)C2` (stereo unspecified), the cytotoxicity at 10 µM was -19.1%.

Take `CCOCc1ccc(CNc2cncc(-n3cccn3)n2)cc1`: the cytotoxicity at 10 µM was 20.8%.

In the case of `COc1cc(C(=O)Nc2nc(C)no2)ccc1OC(F)F`, the cytotoxicity at 10 µM is -4.29%.

Consider `O=C(NCCCNc1ccc(C(F)(F)F)cn1)c1ccc(F)cc1Br`, for which the cytotoxicity at 10 µM is 13.1%.

As to `COc1ccc(C)cc1CN1CCCC1c1noc(C2CC2)n1` (stereo unspecified), the cytotoxicity at 10 µM stood at 16.3%.

On to `Cn1ncc(NCc2cccc(COC(C)(C)C)c2)c(Cl)c1=O`, for which the cytotoxicity at 10 µM was determined as 42.2%.

Regarding `Cc1nc(C)n(CC2CCCN(c3ncnc4c3CCC4)C2)n1` (stereo unspecified), the cytotoxicity at 10 µM came out at 30.5%.

Regarding `CC(C)CN1C(=O)C2(CCN(Cc3nccs3)C2)c2ccccc21` (stereo unspecified), the cytotoxicity at 10 µM turned out to be 0.371%.

On to `Fc1cccc(N2CCCC3(CN(Cc4ccncc4)CCO3)C2)c1` (stereo unspecified), for which the cytotoxicity at 10 µM stood at 8.98%.

Take `Fc1cccc(N2CCCC3(C2)CN(c2ncccn2)CCO3)c1` (stereo unspecified): the cytotoxicity at 10 µM is 17.4%.

On to `CCc1cnc(N2CCc3cc(C(=O)NC)c(N(C)C)nc3CC2)nc1`, for which the cytotoxicity at 10 µM was -125%.

As for `CN(C)C(=O)CN1C(=O)C[C@@H]2[C@@H]1CCN2Cc1cccc(C#N)c1`, the cytotoxicity at 10 µM was -61.3%.

As for `CN(C)c1nccc(N2CCO[C@H]3CN(Cc4nccn4C)C[C@H]32)n1`, the cytotoxicity at 10 µM was -123%.

For `Cc1ccc(CN2CCCC3(CCN(Cc4ccoc4)CC3)C2)cc1`, the cytotoxicity at 10 µM was -91%.

`Fc1cnc(N2CCN3C[C@H](Oc4cccnc4)C[C@H]3C2)nc1`: the cytotoxicity at 10 µM turned out to be 13.1%.

With `CC(=O)c1cc(CN2C[C@@H]3CC[C@H]2CN(S(=O)(=O)N(C)C)C3)cs1`, the cytotoxicity at 10 µM was -8.19%.

The values above are taken from ChEMBL document CHEMBL4513216, “Probing the Open Global Health Chemical Diversity Library for Multistage-Active Starting Points for Next-Generation Antimalarials” (ACS Infect Dis, 2020).
